Shown are actives, neighbours in structure and some others; about 0.79% of the full set was active somewhere.
bIAP inhibitor: blocks bovine intestinal alkaline phosphatase activity | purified bovine IAP, CDP-star luminescence, 30 min | inhibition, % at 20 µM | 190,000 tested, under 10 active;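 active means over 50% inhibition of intestinal alkaline phosphatase at 20 µM in the single-dose screen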
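Assay system: bovine IAP enzyme; medium: DEA buffer 100 mM, pH 9.8, with MgCl2 1.0 mM, ZnCl2 0.02 mM; doses: 20 µM single dose; incubation: enzyme reaction for 30 min at room temperature; detection: CDP-star luminescence signal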
hIAP block: blocks human intestinal alkaline phosphatase. purified IAP, CDP-Star luminescence, 30 min. inhibition, % at 10 µM. 330,000 tested, 0.12% active. AID 2544;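 active means inhibition reaching a set limit with compound at 10 µM in the primary screen, cut at about 35% in these data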;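 further: plate controls were DMSO wells with enzyme for no effect and no-enzyme buffer wells for full effect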
Target sequence (P09923 whole entry, looked up): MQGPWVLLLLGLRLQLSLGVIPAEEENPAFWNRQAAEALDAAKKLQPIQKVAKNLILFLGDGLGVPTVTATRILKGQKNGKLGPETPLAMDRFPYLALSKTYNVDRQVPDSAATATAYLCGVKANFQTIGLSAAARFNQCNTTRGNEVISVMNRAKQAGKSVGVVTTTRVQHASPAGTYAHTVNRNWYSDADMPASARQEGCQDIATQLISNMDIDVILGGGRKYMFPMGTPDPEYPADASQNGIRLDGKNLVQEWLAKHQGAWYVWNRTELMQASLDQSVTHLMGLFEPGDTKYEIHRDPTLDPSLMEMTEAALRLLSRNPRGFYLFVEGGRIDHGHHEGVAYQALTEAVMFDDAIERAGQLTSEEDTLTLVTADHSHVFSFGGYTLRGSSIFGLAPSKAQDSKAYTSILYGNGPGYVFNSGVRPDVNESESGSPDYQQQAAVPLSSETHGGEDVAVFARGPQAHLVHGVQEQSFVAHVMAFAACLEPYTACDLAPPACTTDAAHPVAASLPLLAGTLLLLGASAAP
hIAP activ: human IAP activation; purified human IAP, CDP-Star luminescence, 30 min; hits give high values; 1 = vehicle-only enzyme, 0 = enzyme-free background; AID 2524; activation factor at 10 µM; 330,000 tested, 0.16% active;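 active means activation factor of the enzyme at least 2-fold when tested at 20 µM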
bIAP act: increases bovine intestinal alkaline phosphatase activity; activation factor at 20 µM; AID 1016; 200,000 tested, 0.17% active; purified bovine IAP, CDP-star luminescence, 30 min; hits give high values; fold of DMSO-control signal, blank-subtracted;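 active means activation factor of 2 or more at 20 µM, a signal rise over negative controls twice the positive control's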
mIAP act: mouse IAP activation. 330,000 tested, 0.24% active. activation factor at 10 µM. muIAP, CDP-Star luminescence, 30 min; hits give high values; 1 = vehicle-only enzyme signal, 0 = enzyme-free wells;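 active means activation factor of at least 2 at 20 µM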
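System: mouse IAP enzyme. Reagent: CDP-Star chemiluminescent phosphatase substrate. Benchmarks: DMSO wells, no-enzyme wells. Times: 30 min enzyme-substrate-compound incubation at room temperature. Detection: luminescence from enzymatic CDP-Star hydrolysis. Doses: test compounds delivered from DMSO solution.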
mIAP inh: blocks mouse intestinal alkaline phosphatase. inhibition, % at 10 µM. purified mouse IAP, CDP-Star luminescence, 30 min. 330,000 tested, 0.2% active. AID 2806;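 active means inhibition of at least 40% at 10 µM in the primary screen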;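 further: plate controls were DMSO with enzyme for no effect and no enzyme wells for full effect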
hIAP act confirm: human IAP activation confirmation | shares compounds with hIAP activ | 880 tested, 10% active | AID 434926 | activation (%Activity, negative = activation), % at 8.3 µM | purified IAP, CDP-Star luminescence, 30 min; hits give low values;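 active means at least twofold enzyme activation in any of six single-dose repeats, which the averaged readout prints as negative percent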
mIAP inh conf: mouse IAP inhibition confirmation; shares compounds with mIAP inh; purified mouse IAP, CDP-Star luminescence, 30 min; inhibition, % at 10 µM; 11,000 tested, 4.7% active; AID 434971;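 active means inhibition of at least 40% at 10 µM in either of the two replicates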;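 further: plate controls were DMSO wells with enzyme for no effect and buffer wells lacking enzyme for full effect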
* marks the source's active call; other numbers are inactive results; i = inactive; nt = no result shown.

SMILES | bIAP inhibitor | hIAP block | hIAP activ | bIAP act | mIAP act | mIAP inh | mIAP inh conf | others
Cc1ccc(C)c(CN2CCC(CNC(=O)Nc3ccc(Cl)cc3)CC2)c1 | nt | -34 | 1.3 | nt | 2.7* | -172 | -123
Cc1ccc(NC(=O)CN(C(=O)N2CCN(C)CC2)S(=O)(=O)c2ccc(C)cc2)cc1 | nt | 8 | 0.92 | nt | 0.97 | 3 | nt
COc1ccc(NC(=O)Nc2cccc(OC)c2)cc1 | nt | 5 | 0.95 | nt | 1.7 | -66 | nt
Cc1cccc(NC(=O)c2cccc(NC3=NC4CS(=O)(=O)CC4S3)c2)c1 (stereo unspecified) | nt | -8 | 1.1 | nt | 0.98 | 2 | nt
Cc1ccc(NC(=O)CCNS(=O)(=O)c2ccc3[nH]c(=O)oc3c2)c(Cl)c1 | nt | 13 | 0.87 | nt | 0.41 | 59* | 62*
O=C(COc1ccccc1)N=C1SC2CS(=O)(=O)CC2N1c1cccc(F)c1 (stereo unspecified) | nt | 13 | 0.87 | nt | 1 | -1 | nt
CCN(CC)S(=O)(=O)c1cccc(C(=O)NC2CCCCC2)c1 | 3 | 6 | 0.94 | 1 | 0.93 | 7 | nt
CCN(CC(=O)NCc1ccc(Cl)cc1)C(=O)CSc1cc(C)ccc1C | nt | -5 | 1 | nt | 1.1 | -9 | nt
Nc1c(/C=C2/C=CC(=O)C(O)=C2)c(=O)nc2sc(CC(=O)N3CCCCC3)nn12 | nt | 54* | 0.46 | nt | 0.39 | 61* | 83* | hIAP act confirm=4
O=C1CSC(=S)N1N1C(=O)c2cccc([N+](=O)[O-])c2C1=O | 49 | -10 | 1.1 | 0.5 | 0.43 | 57* | 68*
Cc1nn(C)c(C)c1NC(=O)Nc1cccc(C(F)(F)F)c1 | 6 | -6 | 1.1 | 0.9 | 1 | -4 | nt
COc1cc(NC(=O)COc2ccc(-n3cnnn3)cc2)cc(OC)c1OC | nt | -8 | 1.1 | nt | 1 | -3 | nt
CC(C)Cc1ccc(CN2CCC(n3nccc3NC(=O)C3CCCC3)CC2)cc1 | nt | -232 | 3.3* | nt | 2.4* | -143 | -98 | hIAP act confirm=5
CC1C(=O)NN=C1C(=O)N/N=C\c1ccc(O)cc1O (stereo unspecified) | 2 | -149 | 2.5* | 1 | 0.35 | 65* | 60* | hIAP act confirm=-79*
CN=c1scc(-c2ccco2)n1/N=C/c1ccc(O)c(O)c1 | 9 | 35* | 0.65 | 0.9 | 0.45 | 55* | 63* | hIAP act confirm=-22
CC(=O)N1N=C(c2ccccc2)CC1c1cccs1 (stereo unspecified) | nt | -15 | 1.1 | nt | 0.99 | 1 | nt
O=C(CCCc1ccccc1)Nc1ccnn1C1CCN(Cc2ccc(Cl)cc2)CC1 | nt | -195 | 2.9* | nt | 2.5* | -150 | -118 | hIAP act confirm=-2
Cc1ccc(C(=O)NC(C)c2nnc(SCC(=O)NC3CCCC3)n2C)cc1 (stereo unspecified) | nt | 10 | 0.91 | nt | 0.92 | 8 | nt
Cc1ccc(C)c(NC(=O)c2cc(-c3cc(C)c(C)cc3O)n[nH]2)c1 | nt | -92 | 1.9 | nt | 1.3 | -30 | nt
O=C(Nc1ccc(S(=O)(=O)Nc2ccnn2-c2ccccc2)cc1)C(F)(F)F | nt | -1 | 1 | nt | 0.97 | 3 | nt
Cc1ccc([N+](=O)[O-])cc1S(=O)(=O)Nc1ccc(O)c(Sc2ncn[nH]2)c1 | nt | 73* | 0.27 | nt | 0.27 | 73* | 89* | hIAP act confirm=7
Nc1c(/C=C2/C=CC(=O)C(O)=C2)c(=O)nc2sc(CC(=O)N3CCCC3)nn12 | nt | 48* | 0.52 | nt | 0.42 | 58* | 78* | hIAP act confirm=17
O=C1NC(=O)/C(=C\c2ccc(O)cc2O)S1 | 48 | 84* | 0.15 | 0.5 | 0.29 | 71* | 85* | hIAP act confirm=3
Fc1ccc(CNC(=S)NCc2ccccc2)cc1 | nt | -11 | 1.1 | nt | 1.3 | -26 | nt
Oc1ccc(/C=N/Nc2cc(N3CCOCC3)nc(N3CCOCC3)n2)cc1O | 4 | -11 | 1.1 | 1 | 0.58 | 42* | 63*
SMILES | bIAP inhibitor | hIAP block | hIAP activ | bIAP act | mIAP act | mIAP inh | mIAP inh conf | others
NC(=O)c1sc2nc3c(c(-c4ccco4)c2c1N)CCC3 | 11 | -8 | 1.1 | 0.9 | 0.57 | 43* | 57*
CNc1nnc(-c2cc3ccccc3oc2=O)s1 | nt | 73* | 0.27 | 0.1 | 0.42 | 58* | 66* | hIAP act confirm=33
Cc1cc(-c2nn(-c3ccccc3F)cc2CN2CCC(C(N)=O)CC2)c(C)s1 | -6 | -1 | 1 | 1.1 | 1.1 | -11 | nt
O=C(NCC1CCN(Cc2cccc(Cl)c2)CC1)Nc1ccccc1Cl | nt | -58 | 1.6 | nt | 2.7* | -173 | -118
O=C(O)CCCN1C(=O)/C(=C\c2ccco2)SC1=S | 6 | nt | nt | 0.9 | nt | nt | nt
CCc1ccc(C2NC(=O)c3ccccc3O2)cc1 (stereo unspecified) | nt | 6 | 0.94 | nt | 0.93 | 7 | nt
CC(C)n1cc(CN2CCC(C(=O)Nc3cccc(-c4cccc(Cl)c4)c3)CC2)cn1 | nt | i | 8.8* | nt | 6* | -495 | -297 | hIAP act confirm=-97*
O=C(NNC(=O)c1cccc2ccccc12)c1ccc(-c2ccccc2)cc1 | 24 | -58 | 1.6 | 0.8 | 0.93 | 7 | nt
CC(=O)C1=C(O)C(=O)N(c2cccc(Br)c2)C1c1ccccc1Cl (stereo unspecified) | nt | -11 | 1.1 | nt | 1 | 0 | nt
O=C(CCCN1C(=O)/C(=C/c2ccco2)SC1=S)Nc1cccc(C(=O)O)c1 | nt | 6 | 0.94 | nt | 0.36 | 64* | 71*
N#C/C(=C\c1ccc(O)c(O)c1)C(=O)c1ccc(O)c(O)c1 | nt | 37* | 0.63 | nt | 0.13 | 87* | 86* | hIAP act confirm=74
O=C(NC(=S)N1CCCCC1)C12CC3CC(CC(C3)C1)C2 | 26 | -14 | 1.1 | 0.7 | 0.98 | 2 | nt
CCN(CC)S(=O)(=O)c1ccc(N2CC(C(=O)NCCc3c[nH]c4ccccc34)CC2=O)cc1 (stereo unspecified) | nt | -5 | 1.1 | nt | 0.97 | 3 | nt
CS(=O)(=O)c1ccc2c(c1)sc1nc(=O)c(/C=C3/C=CC(=O)C(O)=C3)c(N)n12 | nt | 58* | 0.41 | nt | 0.25 | 75* | 85* | hIAP act confirm=-3
O=c1c(O[C@@H]2O[C@H](CO)[C@@H](O)[C@H](O)[C@H]2O)c(-c2ccc(O)c(O)c2)oc2cc(O)cc(O)c12 | 16 | 57* | 0.43 | 0.8 | 0.45 | 55* | 58* | hIAP act confirm=48
O=C(Nc1cc(-c2ccccc2)[nH]n1)c1ccccc1F | nt | -16 | 1.2 | nt | 1.1 | -7 | nt
COc1ccccc1CNC(=O)CN1C(=O)NC(c2ccccc2)(c2ccc(C)c(C)c2)C1=O (stereo unspecified) | nt | -5 | 1.1 | nt | 1.3 | -26 | nt
Cc1sc2ncnc(N3CCC(C(=O)N(CC(C)C)c4nc5ccccc5s4)CC3)c2c1C | nt | 2 | 0.97 | nt | 1.1 | -6 | nt
